Most compounds without a hit are left out; they make up all but 3% or so of the library.
TRPC6 activator: activators of mouse TRPC6 channel; Q61143; HEK293-TRPC6 membrane potential dye fluorescence; stronger effect = higher value; B-score at 10 µM; 310,000 compounds, 0.13% hits; AID 2550;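 active means B-score of the integrated fluorescence ratio above library mean plus 3 SD, and starting fluorescence ratio within library mean plus 5 SD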;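 further: higher score means more depolarization so channel activation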
TRPC4 potent: allosteric potentiators of mouse TRPC4 channel. Q9QUQ5. AID 2227. B-score at 10 µM. 310,000 compounds, 0.42% hits. HEK293 TRPC4beta/mu-opioid, DAMGO EC20, Fluo-4 Ca2+ flux; stronger effect = higher value;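 active means B-score of calcium response area above 5 SD of library B-scores, with initial fluorescence ratio within 5 SD of library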;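 further: B-score of integrated fluorescence ratio over time as area under calcium response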
TRPC4 block: blocks the mouse TRPC4 cation channel | HEK293 TRPC4beta/mu-opioid, DAMGO-evoked Fluo4 calcium flux; stronger effect = lower value | Q9QUQ5 | 300,000 compounds, 0.39% hits | B-score at 10 µM | AID 2247;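 active means B-score over 3 SD under the library average, no early fluorescence shift, positive overall ratio signal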
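Material: HEK293 cells with stable TRPC4beta plus mu-opioid receptor expression; probe or stimulus: DAMGO in two steps, submaximal then maximal; technique: Fluo4 calcium fluorescence by kinetic imaging, 5 s 1 Hz baseline; measure: integrated fluorescence ratio relative to baseline, converted to per-well B score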
TRPC6 inh: blocks the mouse TRPC6 cation channel; HEK293-TRPC6, membrane potential dye, ACh-evoked depolarization; stronger effect = lower value; AID 2553; Q61143; 310,000 compounds, 1.1% hits; B-score at 10 µM;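 active means B-score under library mean minus 3 SD, initial fluorescence not abnormally high, positive integrated signal ratio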;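 further: B-score derived from integrated fluorescence ratio over the kinetic read; more negative B-score means stronger inhibition of depolarization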
Kir21 block: Kir2.1 (mouse) channel inhibition; P35561; HEK293-Kir2.1, FluxOR thallium flux fluorescence; stronger effect = lower value; B-score at 10 µM; 310,000 compounds, 0.85% hits; AID 1672;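 active means fluorescence ratio B-score at or below minus 3 SD of library scores, with starting-brightness B-score within 2 SD, cut at about -4.2 in these data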;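 further: channel flux triggered by added potassium and thallium sulfate stimulus; B-score of peak minus minimum fluorescence over baseline after thallium stimulus; more negative B-score means stronger Kir2.1 block with less thallium influx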
Target sequence (P35561 whole entry, looked up): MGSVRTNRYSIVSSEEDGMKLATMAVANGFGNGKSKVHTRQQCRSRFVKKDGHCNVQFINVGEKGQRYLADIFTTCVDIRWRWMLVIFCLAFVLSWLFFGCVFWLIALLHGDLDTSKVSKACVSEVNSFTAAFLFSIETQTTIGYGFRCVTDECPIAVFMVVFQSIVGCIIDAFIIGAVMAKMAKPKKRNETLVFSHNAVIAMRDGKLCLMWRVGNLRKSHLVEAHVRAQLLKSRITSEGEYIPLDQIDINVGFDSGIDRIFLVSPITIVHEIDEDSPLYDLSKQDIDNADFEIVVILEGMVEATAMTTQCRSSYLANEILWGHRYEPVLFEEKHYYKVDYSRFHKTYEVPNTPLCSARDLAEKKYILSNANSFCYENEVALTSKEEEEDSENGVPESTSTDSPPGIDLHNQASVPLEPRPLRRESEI
TRPC4 agonist: opens the mouse TRPC4 cation channel; B-score at 10 µM; AID 2237; HEK293 TRPC4beta/mu-opioid, Fluo4 calcium fluorescence; stronger effect = higher value; 310,000 compounds, 0.49% hits;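 active means B-score above 5 SD of library B-scores, and initial fluorescence ratio not above library mean plus 5 SD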;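 further: positive B-score marks a calcium rise read as TRPC4 activation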
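Material: HEK293 stable line with TRPC4beta plus mu-opioid receptor; technique: Fluo4 calcium-sensitive dye fluorescence, kinetic, 1 Hz baseline; timing: Fluo4 dye loading 45 min at room temperature, 110 s recording; controls: assay buffer as low control, maximal DAMGO as high control; read-out: integrated baseline-normalised fluorescence ratio, converted to per-well B score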
* marks the source's active call; other numbers are inactive results; i = inactive; ! = a repeat was not active.

SMILES	TRPC6 activator	TRPC4 potent	TRPC4 block	TRPC6 inh	Kir21 block	TRPC4 agonist
CC(=O)N1CCC(N2CCCC(C(=O)c3cccc(Cl)c3)C2)CC1 (stereo unspecified)	i	i	i	-5.7*	1.3	i
CN1CCN(c2ccc(S(C)(=O)=O)cc2[N+](=O)[O-])CC1	i	i	i	i	0.73	i
CC1(C)CC(N(CCc2ccccc2)Cc2ccccc2)CCO1 (stereo unspecified)	i	i	-6*	i	-1.2	i
O=C(NCc1cccnc1)Nc1ccc([N+](=O)[O-])cc1	i	i	i	i	-0.15	i
C1CC2NCCC3NCCC(N1)N32 (stereo unspecified)	i	i	i	i	1.3	i
CN1CC(C(=O)c2cccc(C(F)(F)F)c2)C(c2ccc(Cl)cc2)C1 (stereo unspecified)	i	i	i	i	-6.8*	i
COc1ccc(CCNCc2ccc(C)s2)cc1OC	i	i	i	i	2.3	i
CCCOC(=O)c1ccc(-[n+]2c(-c3ccccc3)cc(-c3ccccc3)cc2-c2ccccc2)cc1	i	i	i	i	-11*	i
O=S(=O)(c1ccccc1)N1CCCCC1c1cccnc1 (stereo unspecified)	i	i	i	i	-2.5	i
COc1ccc(C(=O)C2CCCN(C3CSCCSC3)C2)c(C)c1 (stereo unspecified)	i	i	i	i	-1.2	59*
N#CCC(=O)NN1Cc2ccccc2C1=N	i	i	i	i	0.15	i
Cc1ccc(-c2cc(-c3ccccc3)cc(-c3ccccc3)[n+]2-c2ccc(C(=O)O)cc2)cc1	i	i	i	i	1.1	i
CC(=O)c1cn(CC(=O)NCCc2c[nH]c3ccccc23)c2ccccc12	i	i	i	i	0.24	i
CCN(CC)c1nc2c(C)cccn2c(=O)c1C=C1C(=O)NC(=O)NC1=O	i	14*	i	i	-2.9	i
CN1CCN(c2ccc([N+](=O)[O-])c(Sc3nncn3C)c2)CC1	i	i	i	i	1.2	i
CN1CCN(c2c(N)c(=O)oc3ccccc23)CC1	i	10*	i	i	-1.3	i
CCOC(C(=O)OCCC[N+](C)(CC)CC)(c1ccccc1)c1ccccc1	i	i	i	i	0.07	i
O=P(Nc1ccccc1)(Oc1ccccc1)Oc1ccccc1	i	i	i	i	1.1	i
CCOC(=O)C1(CCc2ccccc2)CCN(Cc2cccc3cnccc23)CC1	i	i	i	i	-0.09	i
Oc1ccc(C2NCc3ccccc3-n3cccc32)cc1Cl (stereo unspecified)	i	i	i	i	-8.9*	i
CN1CCN(CCOC2c3ccccc3CSc3ccc(Cl)cc32)CC1 (stereo unspecified)	i	i	i	i	-4.8*	i
COc1ccc(C(=O)C2CCCN(CCO)C2)c(C)c1 (stereo unspecified)	i	i	i	i	0.04	51*
CNc1ccc2oc(C[C@H]3O[C@@]4(CC[C@H]3C)O[C@H]([C@H](C)C(=O)c3ccc[nH]3)[C@H](C)C[C@H]4C)nc2c1C(=O)O	i	i	i	i	0	148*
CC1(C)CSC(=NCc2ccccc2)N1	i	i	i	i	0.11	68*
O=[N+]([O-])c1ccc(N2CCCC2)c(F)c1Br	i	i	i	i	1	i
SMILES	TRPC6 activator	TRPC4 potent	TRPC4 block	TRPC6 inh	Kir21 block	TRPC4 agonist
CC1CCC(C(C)C)C(OC(=O)Cn2c(COc3ccccc3)[n+](C)c3ccccc32)C1 (stereo unspecified)	i	i	i	i	-17*	i
N=c1c[n+](CC23CC4CC(CC(C4)C2)C3)[n-]o1	i	i	i	i	-2.5	211*
CC(Cc1ccccc1)NCc1ccccc1O (stereo unspecified)	i	i	i	i	-5.5*	i
Brc1ccc(-[n+]2c(-c3ccccc3)cc(-c3ccccc3)cc2-c2ccccc2)cc1	i	i	i	i	-8.4*	i
Cc1ccc(OP(=O)(Nc2cccc(C)c2)Oc2ccc(C)cc2)cc1	i	i	i	i	0.21	i
[O-]c1ccccc1-[n+]1c(-c2ccccc2)cc(-c2ccccc2)cc1-c1ccccc1	i	i	i	i	-9.7*	i
CN1CC(C(=O)c2ccccc2)C(c2ccccc2)C1 (stereo unspecified)	i	i	i	i	-2.3	i
NC(N)=N/N=C/c1ccc(N(c2ccccc2)c2ccccc2)cc1	i	i	i	i	-6.2*	86*
CCc1ccc(NC2=NCCCS2)cc1	i	i	i	i	-1.2	i
Clc1ccc2c(c1)C(OC1CN3CCC1CC3)c1ccccc1CS2 (stereo unspecified)	i	i	i	i	-5.9*	i
CCN(CC)C(=O)N[C@H]1C[C@@H]2c3cccc4[nH]cc(c34)C[C@H]2N(C)C1	i	i	i	i	-0.08	83*
CCc1ccccc1NC(=O)CNCc1ccccc1	i	i	i	i	0.33	i
c1ccc(C2CN3CCC2CC3)cc1 (stereo unspecified)	i	i	i	i	-0.17	i
C=CCn1c(O)c(C=NCCN2CCOCC2)c(=O)[nH]c1=S	i	10*	i	i	-0.04	i
CC[C@@H](CO)NC(=O)[C@@H]1C=C2c3cccc4c3c(cn4C)C[C@H]2N(C)C1	i	i	i	i	0.16	154*!
O=c1cccc2n1C[C@H]1C[C@@H]2CN2CCCC[C@@H]12	i	i	i	i	0.12	i
Cc1cc(=O)oc2c(C)c(OCC(=O)N3CCN(Cc4ccccc4)CC3)ccc12	i	i	i	i	-2	i
c1csc(CN2CCNCC2)c1	i	i	i	i	-1	i
CC1(C)C[C@H]2C=C(C=O)[C@]3(C=O)C[C@]3(C)[C@H]2C1	i	i	i	i	-8.2*	i
CCOc1cc2c(cc1OCC)-n1cccc1C(c1ccc(OC(F)F)cc1)NC2 (stereo unspecified)	i	i	i	i	-2.6	i
